IC50, EC50 and MIC data for twelve molecules are collected here from ChEMBL document CHEMBL4819119, “Design and evaluation of 1,2,3-dithiazoles and fused 1,2,4-dithiazines as anti-cancer agents” (Bioorg Med Chem Lett, 2021).

The subject of assay [1] is 5637. Kind of assay: Cytotoxicity against human 5637 cells assessed as reduction in cell viability incubated for 3 hrs by MTT assay. The format is functional, cell-based. Particulars: Homo sapiens, 5637, 3 h. On the technique in general: Formazan colour is commonly taken as a measure of viable cells.
The test system of assay [2] is DU-145. Briefly: Cytotoxicity against human DU-145 cells. The format is functional, cell-based.
In assay [3] the test system is Feline immunodeficiency virus. Briefly: Antiviral activity against Feline immunodeficiency virus. The format is functional, organism-based.
Assay [4] has as its system L1210. Briefly: Cytotoxicity against mouse L1210 cells. In kind it is functional, cell-based.
Assay [5] has as its system K562. Briefly: Cytotoxicity against human K562 cells. In kind it is functional, cell-based.
Assay [6] relates to Cryptococcus neoformans. Kind of assay: Antifungal activity against Cryptococcus neoformans. The format is functional.
The test system of assay [7] is Listeria monocytogenes. Briefly: Antibacterial activity against Listeria monocytogenes. The format is functional.
Assay [8] concerns Staphylococcus aureus. Kind of assay: Antibacterial activity against Staphylococcus aureus. In kind it is functional.
Assay [9] deals with Enterococcus faecalis. Kind of assay: Antibacterial activity against Enterococcus faecalis. The format is functional.
The target in assay [10] is T1, Neutral amino acid transporter B(0) (Homo sapiens, UniProt Q15758).
T1 sequence (Q15758 whole entry): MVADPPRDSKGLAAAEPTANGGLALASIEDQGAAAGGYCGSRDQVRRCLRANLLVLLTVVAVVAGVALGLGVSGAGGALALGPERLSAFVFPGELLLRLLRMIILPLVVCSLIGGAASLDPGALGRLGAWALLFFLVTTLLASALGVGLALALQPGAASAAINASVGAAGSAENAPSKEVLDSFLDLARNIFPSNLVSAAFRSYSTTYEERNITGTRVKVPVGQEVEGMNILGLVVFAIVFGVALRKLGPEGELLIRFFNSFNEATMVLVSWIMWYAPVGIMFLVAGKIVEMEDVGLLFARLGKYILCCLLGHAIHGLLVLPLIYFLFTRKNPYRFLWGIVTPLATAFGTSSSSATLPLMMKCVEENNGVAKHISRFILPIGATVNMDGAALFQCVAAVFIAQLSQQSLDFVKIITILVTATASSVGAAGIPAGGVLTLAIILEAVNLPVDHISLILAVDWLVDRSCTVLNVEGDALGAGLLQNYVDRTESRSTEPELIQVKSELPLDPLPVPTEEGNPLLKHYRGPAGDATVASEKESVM
Briefly: Inhibition of ASCT2 (unknown origin).

In assay [11] the test system is A-431. Briefly: Cytotoxicity against human A-431 cells assessed as reduction in cell viability incubated for 72 hrs by alamar blue assay. In kind it is functional, cell-based. Particulars: A-431, 72 h. Summed up: (§1)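 Cells seeded in 384-well plates and dosed 24 h after plating, in quadruplicate. Viability was read by alamarBlue fluorescence at 72 h. IC50 came from nonlinear regression as the mean of 4 replicates. Growth media carried 10% FBS and 1% pen/strep: UCH1/UCH2 in 4:1 IMDM:RPMI-1640 in gel-coated flasks; A431, PANC1 and WS1 in DMEM; DU145 and MCF7 in MEM; 5637 in RPMI-1640.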
(In general: Alamar Blue is a resazurin reagent that responds to reducing activity.)

Assay [12] deals with MCF7. Briefly: Cytotoxicity against human MCF7 cells assessed as reduction in cell viability incubated for 72 hrs by alamar blue assay. In kind it is functional, cell-based. Particulars: MCF7, 72 h. Summed up:
as §1

Assay [13] is described as follows: Cytotoxicity against human UCH1 cells assessed as reduction in cell viability incubated for 72 hrs by alamar blue assay. The format is functional, cell-based. The note with it: UCH1, 72 h. Summed up:
as §1

In assay [14] the test system is 5637. Briefly: Cytotoxicity against human 5637 cells assessed as reduction in cell viability incubated for 72 hrs by alamar blue assay. The format is functional, cell-based. Particulars: Homo sapiens, 5637, 72 h. Summed up: as §1
The nature of assay [15]: Cytotoxicity against human UCH2 cells assessed as reduction in cell viability incubated for 72 hrs by alamar blue assay. The format is functional, cell-based. The note with it: UCH2, 72 h. Summed up:
as §1

The nature of assay [16]: Cytotoxicity against human WS1 cells assessed as reduction in cell viability incubated for 72 hrs by alamar blue assay. In kind it is cell-based. Particulars: WS1, 72 h. Summed up: as §1
Assay [17] concerns PANC-1. Briefly: Cytotoxicity against human PANC1 cells assessed as reduction in cell viability incubated for 72 hrs by alamar blue assay. The format is functional, cell-based. Particulars: PANC-1, 72 h. Summed up:
as §1

In assay [18] the test system is DU-145. Briefly: Cytotoxicity against human DU-145 cells assessed as reduction in cell viability incubated for 72 hrs by alamar blue assay. In kind it is functional, cell-based. The note with it: DU-145, 72 h. Summed up: as §1
In assay [19] the test system is PANC-1. Briefly: Cytotoxicity against human PANC1 cells assessed as reduction in cell viability incubated upto 72 hrs by MTT assay. Particulars: PANC-1, 72 h. The format is functional, cell-based.

≈ marks a conversion by molar mass, not a printed value. A value given as a limit tells only on which side of the number the result lay.

One may read the IC50 as the concentration that gives 50% inhibition. In the case of `Cc1ccc(Nc2nccc(N(C)c3ccc4c(C)n(C)nc4c3)n2)cc1S(N)(=O)=O` [PAZOPANIB], the IC50 in assay [1] was found to be 15 µM.

In assay [2], `CC(=O)O[C@@]12CO[C@@H]1C[C@H](O)[C@@]1(C)C(=O)[C@H](O)C3=C(C)[C@@H](OC(=O)[C@H](O)[C@@H](NC(=O)OC(C)(C)C)c4ccccc4)C[C@@](O)([C@@H](OC(=O)c4ccccc4)[C@H]21)C3(C)C` [DOCETAXEL ANHYDROUS] came in with an IC50 of 0.005 µM.

Broadly, the EC50 is the concentration that produces a half-maximal response. Higher therefore signals weaker potency. In the case of `CCOC(=O)c1c2n[se]sc-2c(Cl)c1Cl`, in assay [3], a half-maximal effect (EC50) was put at 0.082 µM.

Turning to `N#Cc1cnn(CCc2ccccc2)c1/N=c1\ssnc1Cl`, the IC50 in assay [4] came to 5 µM; in assay [5], 3 µM.

As usually defined, the MIC is the lowest concentration that inhibits growth of the organism. A higher MIC goes with a less susceptible organism. For `N#Cc1ccccc1/N=c1\ssnc1Cl`, in assay [6], the MIC was 8 µg/mL (≈ 31.5 µM).

Take `CCOC(=O)c1c2nssc-2c(Cl)c1Cl`: the response in assay [3] was half-maximal at 0.31 µM (EC50).

Consider `Clc1nss/c1=N\c1ccccc1`, for which the MIC in assay [7], in assay [8] and in assay [9] was 16 µg/mL (≈ 70 µM) each time.

For the molecule `CC.FC(F)(F)Oc1ccc(/N=c2\ssnc2Cl)cc1Cl`, the 50% inhibitory concentration (IC50) in [10] was 8.1 µM; in [11], over 100 µM; in assay [12], 88 µM; in [13] it was over 100 µM; in assay [14] it was 33 µM; in [15], 43 µM. Further, the figures for the 50% inhibitory concentration (IC50) in assay [16], in assay [17] and in assay [18] were over 100 µM, over 100 µM and 32 µM, respectively.

As to `Cc1[nH]c2ccccc2c1CCNCc1ccc(/C=C/C(=O)NO)cc1` [PANOBINOSTAT], the IC50 in [19] was 1 µM.

As for `COc1ccc(/N=c2\ssnc2Cl)cc1`, the lowest concentration to inhibit growth in [6] (MIC) was 8 µg/mL (≈ 30.9 µM).

As for `Clc1nss/c1=N\c1cccc(Br)c1`, the IC50 in [11] is over 100 µM; in [12] it was 6.7 µM; in [13], 40 µM; in assay [14], 53 µM; in assay [15], 59 µM; in assay [16] it was 94 µM. The IC50 stood at 38 µM in [17] and 27 µM in assay [18].

As for `N#CSCCN1CCN(c2nss/c2=N\c2ccccc2)CC1`, the concentration for half-maximal inhibition (IC50) was over 100 µM in assay [11]; 32 µM in [12]; 38 µM in [13]; 93 µM in assay [14]; 38 µM in assay [15]; over 100 µM in assay [16]. Moreover, the IC50 worked out at 16 µM in assay [17] and 14 µM in assay [18].
